MC4R barr agon: activates human MC4R beta-arrestin recruitment; U2OS MC4R beta-arrestin complementation, luminescence; percent of melanotan II response, DMSO zero; AID 540308; 0.98% of 360,000 active; activation, % at 8.9 µM; P32245;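 active means activation above a per-plate cutoff, the mean activation of sample wells on that plate plus 3 SD, cut at about 8% in these data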
Target sequence (P32245 whole entry, looked up): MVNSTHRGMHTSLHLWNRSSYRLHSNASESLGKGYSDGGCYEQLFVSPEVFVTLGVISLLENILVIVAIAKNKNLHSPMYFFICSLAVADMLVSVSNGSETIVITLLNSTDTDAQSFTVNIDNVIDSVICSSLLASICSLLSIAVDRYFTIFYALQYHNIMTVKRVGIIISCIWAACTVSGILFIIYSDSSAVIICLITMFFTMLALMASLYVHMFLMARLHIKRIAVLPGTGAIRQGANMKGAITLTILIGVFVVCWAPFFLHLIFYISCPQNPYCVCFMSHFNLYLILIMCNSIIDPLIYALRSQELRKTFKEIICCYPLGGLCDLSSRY
H9c2 TAG inh: inhibitors of triacylglycerol accumulation. H9c2 cells, Nile Red lipid (TAG) fluorescence; cells loaded with 200 µM oleic acid. inhibition, % at 12.5 µM. 0.66% of 230,000 active. AID 651582;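 active means pattern-corrected inhibition of lipid staining of at least 50% with the nuclear-stain viability signal not falling by more than 50%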;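 further: 0% = DMSO wells and 100% = triacsin C control wells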
MC4R antagonist: human MC4R antagonism in cAMP assay; P32245; MC4R-expressing cells, MTII-stimulated cAMP, LANCE TR-FRET; inhibition, % at 6.5 µM; 0.48% of 360,000 active; AID 540295;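 active means inhibition above its plate's cutoff, the mean of tested wells on that plate plus 3 SD, cut at about 29% in these data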;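 further: 0% = Melanotan II alone and 100% = Melanotan II plus saturating MCL0020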
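Material: U2OS-MC4R stable cell line | Reagent: Melanotan II challenge after compound preincubation | Doses: One concentration, 6.5 µM nominal | Incubation: 30-min compound preincubation, 1-h Melanotan II challenge, 1-h detection, room temperature | Signal: TR-FRET cAMP assay | Replicates: One well per compound, no replicates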
GalR3 antag: human GalR3 antagonism; O60755; HEK293 GalR3-CNG cAMP membrane potential fluorescence; galR3 body fused to GalR1 C-terminus; inhibition, % at 3 µM; 0.44% of 360,000 active; AID 651719;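 active means inhibition above the screen-wide average plus 3 SD, cut at about 13% in these data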;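 further: forskolin and galanin both at EC90 stimulate the cells; cAMP rise reported by CNG channel membrane potential dye signal; 0% = forskolin plus galanin with DMSO and 100% = forskolin alone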
Calb FLC: C. albicans growth modulation with fluconazole; C. albicans CaCi-2 + fluconazole, Alamar Blue growth, 48 h; growth inhibition, % (test concentration not listed); 0.57% of 300,000 active;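 active means growth inhibition above about 58% in most replicates, limit read from the data, passing the limit was not always enough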;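 further: all wells also contain fluconazole at 8 µg/ml as a sub-toxic cotreatment; 0% = median of DMSO wells and 100% = median of geldanamycin control wells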
Efflux pump mplx: antifungal efflux pump inhibition, Nile Red retention. 0.44% of 330,000 active. inhibition, % at 10 µM. S. cerevisiae Candida pump triplex;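 active means plate passing quality check with inhibition over a set limit, or well fluorescence over plate mean plus 4 SD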;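 further: Nile Red retained in pooled yeast measured as flow cytometry median fluorescence; 0% = buffer negative control and 100% = Enniatin B positive control; higher means more Nile Red kept so more efflux inhibition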
MC4R barr conf: human MC4R beta-arrestin agonism confirmation; shares compounds with MC4R barr agon; U2OS MC4R beta-arrestin recruitment, luminescence; scaled DMSO 0%, Melanotan II 100%; activation, % at 8.9 µM; 31% of 2,400 active;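 active means mean activation across replicates above the hit cutoff set in the earlier primary screen, cut at about 8% in these data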
MOR DOR agonist: activates mu-delta opioid heterodimer, MC4R agonist counter-screen | AID 602194 | shares compounds with MC4R barr agon | U2OS PathHunter beta-arrestin, beta-gal luminescence; percent of deltorphin B response, DMSO zero | 5.8% of 2,400 active | activation, % at 9.2 µM;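 active means mean activation across replicates exceeds the hit threshold derived in the earlier primary screen, cut at about 18% in these data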;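 further: 100% = deltorphin B at 0.9 µM final and 0% = DMSO alone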
The depositor's hits bear a star; . = no result shown. Rows were chosen to be rich in hits. Some 2.9% of all compounds tested hit in one or more screens of this group.

SMILES	MC4R barr agon	H9c2 TAG inh	MC4R antagonist	GalR3 antag	Calb FLC	Efflux pump mplx	MC4R barr conf	MOR DOR agonist
O=C(NCc1cccnc1)c1csc([C@@H]2C[C@H](O)[C@@H](CO)O2)n1	-0.6	8.6	-2.1	-0.6	.	.	.	.
NC(=O)CSc1nnc(Cn2cnc3ccccc32)o1	-3.5	-5.0	2.0	-4.6	-4.2	-0.1	.	.
COc1ccccc1NC(=O)c1oc2ccccc2c1C	0.3	3.0	-4.6	-9.6	.	.	.	.
OC(CNCCc1ccc(C(F)(F)F)cc1)COc1ccc2ccccc2c1 (stereo not given)	11.8*	.	6.5	-3.7	105.3*	0.4	9.4*	7.2
COc1ccc(C(CCNCc2ccc(OC(C)C)cc2)C(C)C)cc1 (stereo not given)	14.7*	-3.3	5.3	-0.3	14.8	0.0	7.7	11.5
CCc1c(C2(O)CCCCC2)[nH]c2ccc(C#N)cc12	10.8*	-136.0	8.4	-4.9	10.6	0.5	3.1	8.1
O=C(NCc1nc(-c2ccc(C(F)(F)F)cc2)no1)Nc1ccc(OC(F)(F)F)cc1	10.9*	-31.1	2.7	-3.0	3.0	0.0	5.3	1.8
O=C1N/C(=C/c2cccn2-c2ccc(F)cc2)C(=O)N1Cc1ccccc1	10.3*	.	-12.1	-7.4	0.0	-0.1	2.6	3.5
O=Nc1c(O)n(Cc2ccc(Cl)c(Cl)c2)c2ccccc12	10.3*	-30.8	8.0	0.3	78.6*	-0.1	4.3	9.9
CC(CCc1ccccc1)NC(=O)COC(=O)c1ccc([N+](=O)[O-])cc1 (stereo not given)	-1.4	.	7.8	-11.3	-9.7	-0.1	.	.
O=C(CCN1C(=O)/C(=C/C=C/c2ccccc2)SC1=S)Nc1ccccn1	34.1*	12.5	14.4	-2.3	-6.0	0.2	21.6*	11.8
Cn1nc(C(=O)Nc2cccc(Cl)c2)cc1C(=O)Nc1cccc(Cl)c1	14.3*	21.4	25.1	-5.7	-0.5	0.1	2.3	6.9
CCCCCCCCC(c1nc2cc(C)c(C)cc2[nH]1)n1c(=O)c(-c2ccccc2Br)nc2ccccc21 (stereo not given)	.	.	.	0.0	.	.	.	.
COc1ccc(CNCCC(c2ccc(OC(C)C)cc2)c2ccccc2OC)cc1 (stereo not given)	12.1*	.	9.6	-8.9	14.7	-0.1	11.1*	24.8*
COc1ccc(NC(=O)Nc2nc(C(N)Cc3ccc(C(F)(F)F)cc3)cs2)cc1 (stereo not given)	32.9*	103.3	4.1	-7.7	.	.	28.3*	17.7
COC(=O)C1=C(C)N(Cc2ccccc2)C(=NCC(C)C)N[C@H]1c1cccc(C(F)(F)F)c1	15.7*	.	7.8	.	.	0.0	17.5*	23.2*
COc1ccc(NC(=O)N(C)[C@H]2C[C@H]3c4[nH]c5c(-c6ccccc6)cccc5c4CCN3C(=O)[C@H]2[C@H](C)O)cc1	.	.	.	-7.4	.	.	.	.
CCOc1ccc(CC2S/C(=N/N=C/c3ccco3)NC2=O)cc1 (stereo not given)	13.6*	-4.6	9.8	-1.9	21.0	0.0	4.7	4.8
CCN(C(=O)CN(C1=NC2CS(=O)(=O)CC2S1)c1ccc(OC)cc1)c1cccc(C)c1 (stereo not given)	-1.4	-1.4	1.1	.	.	.	.	.
NC(c1ccccc1)c1csc(NC(=O)Nc2ccccc2Oc2ccccc2)n1 (stereo not given)	23.4*	34.5	-3.6	-7.7	.	.	35.1*	13.4
Cc1ccc2nc3n(c(=O)c2c1)-c1cc2ccccc2cc1C(=O)NC3Cc1ccccc1 (stereo not given)	2.9	46.2	-1.4	-7.1	.	.	.	.
O=C(CSc1nc2ccccc2n1-c1ccccc1)Nc1ncc(Cl)cc1Cl	0.4	.	6.3	1.6	21.9	0.1	.	.
CC1Cc2ccccc2N1C(=O)c1cccnc1 (stereo not given)	-3.4	.	4.1	-5.8	4.4	0.1	.	.
Cc1ccc(Sc2ccc([N+](=O)[O-])cc2[N+](=O)[O-])nc1	-1.1	-12.9	-0.3	0.0	32.8	0.1	.	.
CCNC(=O)C1(C)CCCN1C(=O)c1cc(OC)c(OC)c(OC)c1 (stereo not given)	-0.8	1.3	-6.1	-5.4	.	.	.	.
Cc1cc(=O)n2cn[nH]c2n1	-0.1	-9.6	-1.0	-4.4	.	.	.	.

Screening results deposited in PubChem BioAssay by several laboratories.
